# Active and inactive are the calls of the source. The calls are words filed in the database; no cut-off is given here.
# Columns and labels:
# HepG2 = assay: Cytotoxicity against human HepG2 cells assessed as reduction in cell viability after 48 hrs by MTS assay; format: cell-based; details: HepG2, 48 h
# In short: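 HepG2 cells were seeded at 2250 per well and grown 24 h at 37 °C, 5% CO₂. Serial dilutions starting at 25 μM were added for a further 48 h. MTS was then added for 3 h at 37 °C and absorbance read at 490 nm. EC₅₀ came from nonlinear dose–response fits.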
# [1] = Intrinsic clearance in mouse liver microsomes assessed as parent compound at 1 uM after 60 mins in presence of NADPH by LC-MS analysis; format: ADME, Microsome
# In short: (§1)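 Mouse liver microsomes (0.5 mg/mL final protein) in 0.1 M phosphate, pH 7.4, with compound at 1 μM, 37 °C with shaking. Aliquots were quenched in cold acetonitrile and centrifuged; LC–MS gave parent peak area at 60 min relative to 0 min.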
# [2] = Selectivity index, ratio of EC50 for cytotoxicity against human HepG2 cells to antiplasmodial activity against chloroquine-resistant Plasmodium falciparum Dd2; format: toxicity, cell-based; details: read-out: Ratio EC50
# Plasmodium falciparum [3] = assay: Antiplasmodial activity against chloroquine-sensitive Plasmodium falciparum 3D7 infected in human erythrocytes assessed as reduction in microbial growth after 72 hrs by SYBR green I staining based fluorescence assay; format: functional, organism-based; details: 3D7, Erythrocyte
# In short: (§2)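 SYBR Green I assay: twofold serial dilutions on P. falciparum cultures at 1% parasitemia, 1% hematocrit, 37 °C, 5% CO₂, 72 h, max 0.1% DMSO. DMSO and CQ as growth and inhibition controls. Plates frozen at −80 °C, thawed, lysed in Tris/saponin/EDTA/Triton buffer with 0.01% SYBR Green I, 1 h dark at room temperature. Fluorescence read at 485 ex/530 em. EC50 by nonlinear dose–response fit.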
# [4] = Half life in mouse liver microsomes at 1 uM after 60 mins in presence of NADPH by LC-MS analysis; format: ADME, Microsome; details: 1 h; in short: as §1
# [5] = Stability of compound in mouse liver microsomes assessed as parent compound remaining at 1 uM after 60 mins in presence of NADPH by LC-MS analysis; format: ADME, Microsome; details: 1 h; in short: as §1
# Plasmodium falciparum [6] = assay: Antiplasmodial activity against chloroquine-resistant Plasmodium falciparum Dd2 infected in human erythrocytes assessed as reduction in microbial growth after 72 hrs by SYBR green I staining based fluorescence assay; format: functional, organism-based; details: Dd2, Erythrocyte; in short: as §2
# [7] = Resistant index, ratio of EC50 for antiplasmodial activity against chloroquine-resistant Plasmodium falciparum Dd2 to antiplasmodial activity against chloroquine-sensitive Plasmodium falciparum 3D7; format: functional
# [8] = Drug level in mouse liver microsomes treated with 6-chloro-2-(4-fluorostyryl)-N-(2-(4-methylpiperazin-1-yl)ethyl)quinolin-4-amine measured up to 60 mins by LC-MS analysis; format: ADME, Microsome; details: 1 h
# In short: (§3)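 Microsomal incubations: mouse liver microsomes at 0.5 mg/mL, 1 μM compound, pH 7.4 phosphate, 37 °C, NADPH-regenerating system. The metabolite mixture was analysed by LC–MS after 15, 30 and 60 min.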
# [9] = Drug level in mouse liver microsomes treated with N1,N1-diethyl-N4-(6-methoxy-2-(4-nitrostyryl)quinolin-4-yl)pentane-1,4-diamine measured up to 60 mins by LC-MS analysis; format: ADME, Microsome; details: 1 h; in short: as §3
# [10] = Stability of compound in mouse liver microsomes assessed as parent compound remaining after 60 mins in presence of NADPH by LC-MS analysis; format: ADME, Microsome; details: read-out: Stabilty
# [11] = Half life in mouse liver microsomes after 60 mins in presence of NADPH by LC-MS analysis; format: ADME, Microsome
# Plasmodium falciparum [12] = assay: Antiplasmodial activity against synchronous gametocyte late stage of Plasmodium falciparum 3D7 harboring luc7 incubated for 72 hrs by ONE-Glo luciferase assay; format: functional, organism-based; details: 3D7, 72 h
# In short: (§4)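 Gametocytes of P. falciparum 3D7 luc7 induced by nutrient starvation, cultured in heparin medium to remove asexual stages, Percoll-purified as early (II–III) or late (IV–V) stage. 50,000 gametocytes/well exposed 72 h to a 19-point gradient, 0.038 nM–10 μM. ONE-Glo luciferase read after 5 min. EC50 by nonlinear curve fit; three experiments.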
# Plasmodium falciparum [13] = assay: Antiplasmodial activity against synchronous gametocyte early stage of Plasmodium falciparum 3D7 harboring luc7 incubated for 72 hrs by ONE-Glo luciferase assay; format: functional, organism-based; details: 3D7, 72 h; in short: as §4
# Plasmodium falciparum [14] = assay: Antiplasmodial activity against synchronized chloroquine-resistant Plasmodium falciparum Dd2 reduction in microbial growth at 50 nM treated with compound at 42 hrs post infection measured after 12 hrs by Giemsa staining-based microscopic analysis; format: functional, organism-based
# In short: (§5)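 Dd2 cultures tightly synchronized by magnetic separation and sorbitol were dosed at 5 × EC50 at 6, 18, 30 or 42 h post-invasion. Controls: DHA 50 nM, atovaquone 6.6 nM, DMSO 0.1%. Sampled every 12 h for Giemsa thin smears and for flow cytometry: glutaraldehyde/paraformaldehyde fixation, Triton permeabilization, RNAse, 500 nM YOYO-1, 500,000 events/sample. Three independent biological replicates.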
# Plasmodium falciparum [15] = assay: Antiplasmodial activity against synchronized chloroquine-resistant Plasmodium falciparum Dd2 reduction in microbial growth at 50 nM treated with compound at 42 hrs post infection measured after 12 hrs by YOYO-1 staining-based flow cytometric analysis; format: functional, organism-based; in short: as §5
# Plasmodium falciparum [16] = assay: Parasiticidal activity against chloroquine-resistant Plasmodium falciparum Dd2 infected in RBC assessed as reduction in parasitemia at 50 nM incubated for 6 to 48 hrs followed by compound washout and then incubated for 96 hrs by Giemsa staining based microscopic analysis; format: functional, organism-based; details: time hrs 6-48
# In short: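 Controls: 0.15% DMSO, DHA 50 nM, atovaquone 6.6 nM. Drug removed by three RPMI washes, then parasitemia followed daily for 96 h by Giemsa thin smears. Three independent biological replicates.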
# [17] = Drug level in mouse liver microsomes treated with N1-(6-chloro-2-(4-fluorostyryl)quinolin-4-yl)-N2,N2-dimethylethane-1,2-diamine measured up to 60 mins by LC-MS analysis; format: ADME, Microsome; details: 1 h; in short: as §3
# [18] = Drug level in mouse liver microsomes treated with 6-chloro-N-(4-morpholinobutyl)-2-(2-(pyridin-4-yl)vinyl)quinolin-4-amine measured up to 60 mins by LC-MS analysis; format: ADME, Microsome; details: 1 h; in short: as §3
SMILES,EC50 (HepG2) [nM],CLH [1] [µL/min/mg],selectivity ratio [2],EC50 (Plasmodium falciparum [3]) [nM],Stabilty [5] [%],EC50 (Plasmodium falciparum [6]) [nM],Ratio EC50 [7],other results
Fc1ccc(/C=C/c2cc(NCc3ccccn3)c3cc(Cl)ccc3n2)cc1,19800,21.2,127,248,52.9,156,0.6,t1/2 [4]: 65.3 min
Fc1ccc(/C=C/c2cc(NCCN3CCNCC3)c3cc(Cl)ccc3n2)cc1,–,–,–,–,–,–,–,Drug uptake [8]: Active
CN(C)CCNc1cc(/C=C/c2cccc(F)c2)nc2ccc(Cl)cc12,4780,32.1,810,23,38.2,5.9,0.3,t1/2 [4]: 43.2 min
CCN(CC)CCCC(C)Nc1cc(/C=C/c2ccc([N+](=O)[O-])cc2)nc2ccc(O)cc12 (stereo unspecified),–,–,–,–,–,–,–,Drug uptake [9]: Active
CCN(CC)CCCC(C)Nc1cc(/C=C/c2ccc([N+](=O)[O-])cc2)nc2ccc(OC)cc12 (stereo unspecified),7020,33.4,105,119,36.7,67,0.6,remaining at 1 h [10]: 47.8%; half-life [11]: 56.2 min
C[C@H]1[C@@H](O)O[C@@H]2O[C@@]3(C)CC[C@H]4[C@H](C)CC[C@@H]1[C@@]24OO3 [ARTENIMOL],–,–,–,–,–,–,–,EC50 (Plasmodium falciparum [12]): 37.4 nM; EC50 (Plasmodium falciparum [13]): 17.4 nM; Activity (Plasmodium falciparum [14]): Active; Activity (Plasmodium falciparum [15]): Active; Activity (Plasmodium falciparum [16]): Active
NCCNc1cc(/C=C/c2ccc(F)cc2)nc2ccc(Cl)cc12,–,–,–,–,–,–,–,Drug uptake [17]: Active
CNCCNc1cc(/C=C/c2ccc(F)cc2)nc2ccc(Cl)cc12,–,–,–,–,–,–,–,Drug uptake [17]: Active
CCNCCCC(C)Nc1cc(/C=C/c2ccc([N+](=O)[O-])cc2)nc2ccc(OC)cc12 (stereo unspecified),–,–,–,–,–,–,–,Drug uptake [9]: Active
OCCNCCCCNc1cc(/C=C/c2ccncc2)nc2ccc(Cl)cc12,–,–,–,–,–,–,–,Drug uptake [18]: Active

# From ChEMBL document CHEMBL4665829, “Synthesis, Structure-Activity Relationship, and Antimalarial Efficacy of 6-Chloro-2-arylvinylquinolines” (J Med Chem, 2020)
